Assay results reported in ChEMBL document CHEMBL1132342, “Novel hypotensive agents from Verbesina caracasana. 6. Synthesis and pharmacology of caracasandiamide” (1999).
Where “and” joins values, the source holds several entries; their conditions need not be identical. Identical values can stand only once.

Columns and labels:
[1] = system: Rattus norvegicus; test: Change in heart rate after iv administration of 1600 ug/Kg in the presence of isoprenaline (agonist) in anesthetized rats; type: functional
In short: (§1)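 Urethane-anesthetized male Wistar rats (16 rats, two equal groups) received 400 or 1600 µg/kg compound iv. Cardiovascular responses to iv agonist boluses (noradrenaline 1 µg/kg, acetylcholine 2.50 µg/kg, adrenaline, isoprenaline) were measured before and after compound dosing. Peak responses are given as mean ± SE; p < 0.05 versus control mean.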

[2] = system: Rattus norvegicus; test: Maximum rate of rise of the left ventricular isovolumetric pressure was measured after iv administration of 4.12 uM/Kg in anesthetized rats; type: functional, Heart left ventricle
[3] = system: Rattus norvegicus; test: Maximum rate of rise of the left ventricular isovolumetric pressure was measured after iv administration of 400 ug/Kg in the presence of adrenaline (agonist) in anesthetized rats; type: functional, Heart left ventricle
In short: (§2)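 Anesthetized male Wistar rats, two groups of 8, received 400 or 1600 µg/kg iv. Before and after this dose, iv agonist challenges were given: noradrenaline 1 µg/kg, adrenaline, acetylcholine 2.50 µg/kg, or isoprenaline. Systolic/diastolic BP, heart rate and dP/dt responses were recorded before (control) and after dosing; significance was set at p < 0.05 versus control.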

[4] = system: Rattus norvegicus; test: Change in systolic blood pressure after iv administration of 1600 ug/Kg in anesthetized rats; type: functional, Artery
In short: (§3)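 Male Wistar rats (299 ± 3 g) were anesthetized with ethylurethane ip, tracheally cannulated and breathing spontaneously, at 37 °C, and stabilized for 60 min. Doses of 50-3200 µg/kg (ratio 2.0) in saline were injected by femoral vein, 50 µL each. Recordings: femoral arterial BP, electromagnetic abdominal-aortic flow, SV from integrated pulsatile flow, polygraphic RF. Peak changes, mean ± SE, n = 12 (n = 7 at 3200).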

[5] = system: Rattus norvegicus; test: Change in mean aortic flow after iv administration of 100 ug/Kg in anesthetized rats; type: functional; in short: as §3
[6] = system: Rattus norvegicus; test: Change in diastolic blood pressure after iv administration of 1600 ug/Kg in the presence of isoprenaline (agonist) in anesthetized rats; type: functional, Artery; in short: as §1
[7] = system: Rattus norvegicus; test: Change in mean aortic flow after iv administration of 50 ug/Kg in anesthetized rats; type: functional; in short: as §3
[8] = system: Rattus norvegicus; test: Change in systolic blood pressure after iv administration of 400 ug/Kg in the presence of isoprenaline (agonist) in anesthetized rats; type: functional, Artery; in short: as §2
[9] = system: Rattus norvegicus; test: Maximum rate of rise of the left ventricular isovolumetric pressure was measured after iv administration of 1600 ug/Kg in the presence of adrenaline (agonist) in anesthetized rats; type: functional, Heart left ventricle; in short: as §2
[10] = system: Rattus norvegicus; test: Change in systolic blood pressure after iv administration of 1600 ug/Kg compound (treatment with papaverine(1 mg/Kg/min, iv)in anesthetized rats; type: functional, Artery
In short: (§4)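 Urethane-anesthetized male Wistar rats, 6 per group, received iv doses of 200-1600 µg/kg (ratio 2.0) given alone or under a pretreatment. Pretreatments were continuous iv papaverine infusion (1 mg/kg/min), reserpine 5 mg/kg/day ip for 2 days, or hexamethonium 5 mg/kg iv. Peak changes in femoral arterial BP and HR were recorded; values are mean ± SE.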

[11] = system: Rattus norvegicus; test: Change in systolic blood pressure after iv administration of 400 ug/Kg compound (treatment with hexamethonium (5 mg/Kg, iv)in anesthetized rats; type: functional, Artery; in short: as §4
[12] = system: Rattus norvegicus; test: Change in diastolic blood pressure after iv administration of 400 ug/Kg in the presence of acetylcholine (agonist) in anesthetized rats; type: functional, Artery; in short: as §1
[13] = system: Rattus norvegicus; test: Change in stroke volume after iv administration of 400 ug/Kg in anesthetized rats; type: functional; in short: as §3
[14] = system: Rattus norvegicus; test: Change in stroke volume after iv administration of 800 ug/Kg in anesthetized rats; type: functional; in short: as §3
[15] = system: Rattus norvegicus; test: Change in diastolic blood pressure after iv administration of 1600 ug/Kg in the presence of adrenaline (agonist) in anesthetized rats; type: functional, Artery; in short: as §1
[16] = system: Rattus norvegicus; test: Change in heart rate after iv administration of 100 ug/Kg in anesthetized rats; type: functional
In short: (§5)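 Adult male Wistar rats under ip ethylurethane (10% w/v in saline, 1 mL/kg) with tracheal cannula and spontaneous breathing, kept at 37 °C. Arterial BP was recorded by femoral artery catheter; compound in saline (50 µL) was given via femoral vein at 50–3200 µg/kg, ratio 2.0. Peak change is given as mean ± SE, n = 12 (n = 7 at 3200 µg/kg).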

[17] = system: Rattus norvegicus; test: Change in diastolic blood pressure after iv administration of 400 ug/Kg in the presence of noradrenaline (agonist) in anesthetized rats; type: functional, Artery; in short: as §1
[18] = system: Rattus norvegicus; test: Change in diastolic blood pressure after iv administration of 4.12 uM/Kg in anesthetized rats; type: functional, Artery
[19] = system: Rattus norvegicus; test: Change in stroke volume after iv administration of 50 ug/Kg in anesthetized rats; type: functional; in short: as §3
[20] = system: Rattus norvegicus; test: Change in diastolic blood pressure after iv administration of 1600 ug/Kg compound (treatment with papaverine(1 mg/Kg/min, iv)in anesthetized rats; type: functional, Artery
In short: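 In anesthetized male Wistar rats, responses to iv compound (200–1600 µg/kg, ratio 2.0) were measured alone and under three pretreatments: continuous iv papaverine infusion (1 mg/kg/min), ip reserpine (5 mg/kg/day for 2 days), or iv hexamethonium (5 mg/kg). Peak changes are given as mean ± SE, n = 6 per group; p < 0.05 versus control.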

[21] = system: Rattus norvegicus; test: Change in diastolic blood pressure after iv administration of 400 ug/Kg in the presence of adrenaline (agonist) in anesthetized rats; type: functional, Artery; in short: as §1
[22] = system: Rattus norvegicus; test: Change in diastolic blood pressure after iv administration of 800 ug/Kg in anesthetized rats; type: functional, Artery; in short: as §5
[23] = system: Rattus norvegicus; test: Maximum rate of rise of the left ventricular isovolumetric pressure after iv administration of 800 ug/Kg compound (treatment with reserpine(5 mg/kg/day for 2 days, ip)in anesthetized rats; type: functional, Heart left ventricle
In short: (§6)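 Anesthetized rats, n = 6 per group, received iv doses of 200–1600 µg/kg (ratio 2.0) either alone (control) or under pretreatment: continuous iv papaverine infusion 1 mg/kg/min, reserpine 5 mg/kg/day ip for 2 days, or hexamethonium 5 mg/kg iv. Peak changes in BP, heart rate and dP/dt recorded; means ± SE, p < 0.05 versus control.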

[24] = system: Rattus norvegicus; test: Change in mean aortic flow after iv administration of 200 ug/Kgin anesthetized rats; type: functional; in short: as §3
[25] = system: Rattus norvegicus; test: Change in systolic blood pressure after iv administration of 3200 ug/Kg in anesthetized rats; type: functional, Artery; in short: as §3
[26] = system: Rattus norvegicus; test: Maximum rate of rise of the left ventricular isovolumetric pressure was measured after iv administration of 1600 ug/Kg compound (treatment with papaverine(1 mg/Kg/min, iv)in anesthetized rats; type: functional, Heart left ventricle; in short: as §6
[27] = system: Rattus norvegicus; test: Change in diastolic blood pressure after iv administration of 1600 ug/Kg in anesthetized rats; type: functional, Artery; in short: as §5
[28] = system: Rattus norvegicus; test: Change in respiratory frequency after iv administration of 3200 ug/Kg in anesthetized rats; type: functional; in short: as §3
[29] = system: Rattus norvegicus; test: Change in systolic blood pressure after iv administration of 1600 ug/Kg in the presence of acetylcholine (agonist) in anesthetized rats; type: functional, Artery

COc1ccc(C2C(c3ccc(OC)c(OC)c3)[C@H](C(=O)NCCCC/N=C(\N)NCC=C(C)C)[C@@H]2C(=O)NCCCC/N=C(\N)NCC=C(C)C)cc1OC (stereo partly drawn) [CARACASANDIAMIDE]
Heart rate [1]: 79 beats min-1 | dP/dt [2]: 3991 mmHg s-1 | dP/dt [3]: 6848 mmHg s-1 | BP [4]: -41 mmHg | Change in BP [4]: -39% | Change in mean aortic flow [5]: 15% | Mean aortic flow [5]: 11 mL/min | BP [6]: -66 mmHg | Change in mean aortic flow [7]: 26% | Mean aortic flow [7]: 19 mL/min | BP [8]: -36 mmHg | dP/dt [9]: 2739 mmHg s-1 | BP [10]: -33 mmHg | BP [11]: -41 mmHg | BP [12]: -45 mmHg | Change in stroke volume [13]: -23% | Stroke volume [13]: -46 µL | Change in stroke volume [14]: -43% | Stroke volume [14]: -86 µL | BP [15]: 3 mmHg | Change in heart rate [16]: -3% | Heart rate [16]: -10 beats min-1 | BP [17]: 15 mmHg | BP [18]: -47 mmHg | Change in stroke volume [19]: 36% | BP [20]: -29 mmHg | BP [21]: 5 mmHg | BP [22]: -31 mmHg | Change in BP [22]: -40% | dP/dt [23]: 720 mmHg s-1 | Mean aortic flow [24]: -14 mL/min | BP [25]: -48 mmHg | Change in BP [25]: -46% | dP/dt [26]: 3321 mmHg s-1 | BP [27]: -43 mmHg | Change in BP [27]: -55% | Change in respiratory frequency [28]: -67 beats min-1 and -70% | BP [29]: -38 mmHg
